Assay outcomes from PubChem BioAssay.
PglD inh = C. jejuni PglD acetyltransferase inhibitors, primary screen, biochemical, DTNB colorimetric, single point. inhibition, % at 12.5 µM. 360,000 compounds, 0.098% hits. purified PglD enzyme, DTNB colorimetric CoA detection; in the data active = inhibition above about 16%, passing the limit was not always enough
Vif imaging = HIV Vif self-association inhibitors, primary screen, imaging, HEK293T, single point; HEK293T cells, Vif self-association by quenched fluorescence, 24 h; inhibition, % at 7.49 µM; 340,000 compounds, 0.35% hits; in the data active = inhibition above about 50%, passing the limit was not always enough
Cneo AK release = Cryptococcus neoformans cell lysis inducers, primary screen, AK release luminescence, single concentration; C. neoformans lysis, adenylate kinase release luminescence, 4 h; normalised: neutral wells 0, clomiphene wells 100; lysis activity, % at 15 µM; 360,000 compounds, 0.2% hits; AID 651654, 2012;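 active = mean lysis activity across replicates of at least 80%, whatever share of replicates individually reach that level; inactive = mean lysis activity below 80%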
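Assay system: log-phase C. neoformans yeast / Quantity: yeast cell density of 5 × 10^6 cells/mL / Medium: fresh YPD growth medium / Compound: single dose / Timing: static 4 h at 37 °C with compound, 1 h detection / Measured by: adenylate kinase release luminescence / Read-out: lysis from increased AK signal / Benchmarks: Clomiphene as positive lysis control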
PGC1a acetyl inh = inhibitors of PGC1a acetylation signal, primary screen, cell-based, U2OS, AlphaScreen, inhibitor mode; inhibition, % at 15.6 µM; 350,000 compounds, 0.17% hits; AlphaScreen anti-acetyl-lysine; with virally co-expressed GCN5 acetyltransferase;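 active = every replicate shows inhibition of at least 40%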;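 also: 0% = neutral control wells and 100% = positive control wells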
FGF22 binding = binders of human FGF22 protein, primary screen, FGF22 synaptogenesis inhibitor project, biophysical, thermal shift, single point; AID 651658, 2012; activity (Tm shift, normalised), % at 9.99 µM; 340,000 compounds, 1.5% hits; Fibroblast growth factor 22 (Homo sapiens), Q9HCT0; recombinant FGF22 thermal shift, SYPRO orange fluorescence; percent of sucrose octasulfate shift, DMSO zero;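 active = mean Tm shift, scaled 0 neutral to 100 positive control, at about 1.3% or above, every replicate too, limit read from the data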
Target sequence (Q9HCT0 whole entry, looked up): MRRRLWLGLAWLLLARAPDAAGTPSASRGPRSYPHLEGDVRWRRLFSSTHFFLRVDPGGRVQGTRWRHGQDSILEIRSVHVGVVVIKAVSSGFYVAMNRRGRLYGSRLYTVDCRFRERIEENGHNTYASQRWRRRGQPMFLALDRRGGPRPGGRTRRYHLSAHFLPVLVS
rRNA inh HTS = reduced GFP signal of wild-type E. coli, primary screen, bacterial rRNA inhibitor project, GFP/RFP fluorescence, OD600, single point; E. coli WT GFP vs humanized-ribosome RFP mutants, 24 h; hits give low values; DMSO median 0, no signal -100; GFP signal change (wild-type ribosome), % (no concentration beside the values); 350,000 compounds, 1.6% hits;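 active = significant combined selectivity score with lowered wild-type GFP, culture density cut under 30%, mutant RFP and density less affected; inactive = any of these conditions unmet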
Numbers without * were called inactive; x = not tested or not shown; + = active, no number. A selection: hits, their analogues and other compounds. The true share with any hit is near 2.9%.

SMILES	PglD inh	Vif imaging	Cneo AK release	PGC1a acetyl inh	FGF22 binding	rRNA inh HTS
Cc1ccc(CN2CCC(CNC(=O)Nc3ccccc3F)CC2)cc1	-5.8	2.7	0.1	4.8	-0.1	21.5
CCOc1cc(CNc2nn[nH]n2)ccc1OCC(=O)NC(C)(C)C	1.6	-3.5	1.7	6.9	43.6*	5.1
N#CC1=C(N)Oc2ccc3ccccc3c2C1c1cccnc1 (stereo not drawn)	x	-14.2	x	x	43.2*	-56.5
C[C@H]1CN([C@@H](C)CO)C(=O)c2cccc(NC(=O)Nc3cccc4ccccc34)c2O[C@@H]1CN(C)C(=O)Nc1ccc2c(c1)OCO2	-2.6	x	-10.8	-9.0	-0.6	-3.0
COc1ccc(-c2ccc3c(N)c(C(=O)c4ccc(OC)c(OC)c4)sc3n2)cc1	5.2	148.3*	-2.1	-11.7	x	x
CCn1ccnc1CNCc1cn(-c2cc(C)ccc2C)nc1-c1ccccc1	x	5.9	x	x	43.1*	-4.5
CCCCN(C)S(=O)(=O)c1ccc(C(=O)N(CCN(C)C)c2nc3ccc(C)cc3s2)cc1	-1.6	-2.6	0.3	x	44.2*	4.1
O=[N+]([O-])c1ccccc1CCc1ccccc1[N+](=O)[O-]	-5.8	-1.0	-0.2	-20.2	0.0	3.3
Cc1cc(CSc2ccccc2)ccc1NC(=O)c1ccc(C)c([N+](=O)[O-])c1	x	-7.2	x	3.7	43.4*	x
C[C@@H]1CN([C@@H](C)CO)C(=O)c2ccccc2-c2ccccc2CO[C@H]1CN(C)S(=O)(=O)c1ccc(C(F)(F)F)cc1	0.4	x	0.0	-14.6	-0.4	-1.5
O=c1c2ccccc2nc(/C=C/c2ccc([N+](=O)[O-])o2)n1CCCO	-7.4	+	1.8	-47.2	x	x
CC(C)c1nnc(NC(=O)CSc2nc3ccccc3[nH]2)s1	-3.7	-3.0	-0.4	-9.2	0.1	-28.2*
Cc1cc(N2CCN(C)CC2)ccc1NC(=O)c1c2c(nc3ccccc13)CCN(Cc1ccccc1)C2	x	-7.6	x	69.4*	x	x
COc1ccccc1NC(=O)C1=C(C)NC(=O)NC1c1ccccc1[N+](=O)[O-] (stereo not drawn)	x	-0.1	x	x	43.3*	x
CCCC#Cc1ccc(CC[C@H]2O[C@H]3CC[C@@H](CO)O[C@H]3C[C@H]2NC(=O)c2cnccn2)cc1	x	x	x	0.2	x	x
CCOC(=O)c1sc(-c2ccc(Br)cc2)cc1N	-3.6	2.5	-18.5	-4.1	0.2	-33.8*
O=C(Nc1ccc(Cl)cc1)N1C[C@H]2[C@@H](c3ccccc31)[C@H](CO)N2C(=O)c1ccccn1	0.1	x	-1.4	-8.0	0.2	-19.2*
Nc1nc(N)c2c(n1)CN(Cc1ccc(Cl)cc1)C2	2.8	-6.5	-3.4	2.0	43.1*	11.2
O=C(Cc1ccccn1)NCC[C@@H]1CC[C@H](NC(=O)Nc2ccc(C(F)(F)F)cc2)[C@@H](CO)O1	-0.2	x	-1.9	50.3*	-0.1	-3.0
O=C(NNC(=O)c1sc2ccccc2c1Cl)Nc1ccc(Cl)cc1	4.1	-25.9	4.0	x	x	-20.4*
O=C(c1ccccc1)c1coc2ccc(O)c(Cl)c12	-3.7	-1.8	-1.9	15.7	0.2	-45.5*
CSc1ncnc2c1ncn2CCCNc1ccc(C)c(C)c1	x	-6.8	x	-43.9	-0.7	-26.5*
O=C(NC1=NN(c2ccccc2)CC1)Nc1ccccc1F	8.6	2.6	1.3	-1.9	-0.3	-32.4*
O=C(NCc1ccccc1)[C@]1(Cc2ccccc2)N=C(c2ccc(OCCCO)cc2)O[C@@H]1c1ccccc1	1.4	x	-4.6	-25.3	0.2	x
NC(=O)NC(c1ccc(Cl)cc1)c1ccccc1Cl (stereo not drawn)	x	-4.7	x	x	-0.1	-34.7*
SMILES	PglD inh	Vif imaging	Cneo AK release	PGC1a acetyl inh	FGF22 binding	rRNA inh HTS
O=C(Nc1ccc(Cl)c(Cl)c1)Nc1ccccc1NS(=O)(=O)c1cccs1	x	17.9	x	-4.5	1.7*	-60.5
CCc1ccc(/C=C2\SC(=S)N(CCCC(=O)NCCCN3CCOCC3)C2=O)cc1	-8.8	-5.9	2.1	15.2	-0.2	-27.0*
COc1ccc(CN(C)C[C@@H]2OCCCC[C@H](C)Oc3ccc(NC(=O)Nc4ccc(F)cc4)cc3C(=O)N([C@@H](C)CO)C[C@H]2C)cc1	15.3	x	-0.3	-5.8	-0.4	-16.5
C=CCN(C(=O)c1csnn1)C(C(=O)NCc1ccccc1)c1c(F)cccc1Cl (stereo not drawn)	-0.2	-7.5	-0.8	x	0.0	x
CO[C@@H]1CN(C)C(=O)c2ccc(NC(=O)Nc3ccc4c(c3)OCO4)cc2OC[C@@H](C)N(C)C[C@H]1C	3.4	x	-2.0	1.9	x	3.0
Cc1c(/C=N/NC(N)=O)c2ccccn2c1C(=O)c1ccc(F)cc1	x	-2.2	x	x	0.0	-11.7
Cc1ccc(S(=O)(=O)Nc2ccc3c(c2)C(=O)N(C)[C@H]2CC[C@@H](CC(=O)O)O[C@@H]2CO3)cc1	0.9	x	-0.8	-5.8	0.0	0.9
O=C(Nc1ccccn1)c1ccccc1	7.8	-5.3	-2.1	-5.1	0.1	x
C=CCN1C(=O)C(CC(=O)Nc2ccc(OCC)cc2)N(Cc2ccccn2)C1=S (stereo not drawn)	x	6.2	x	-14.4	1.1	-12.9
O=c1oc(-c2cccs2)nc2ccc(Br)cc12	0.3	x	-2.1	-3.6	x	x
CC(C)C#Cc1ccc2c(c1)O[C@H](CN(C)S(C)(=O)=O)[C@H](C)CN([C@H](C)CO)S2(=O)=O	-2.5	x	3.3	-10.8	0.0	-5.2
COc1ccc(-c2cn3c(C)c(C(=O)Nc4cccc(C)n4)sc3n2)cc1	2.0	-10.1	0.0	-8.2	0.2	-29.5*
C[C@H]1CN([C@@H](C)CO)C(=O)c2c(c3ccccc3n2C)-c2ccccc2CO[C@H]1CN(C)S(=O)(=O)c1ccc(F)cc1	3.1	x	-1.0	-3.7	-0.1	1.3
O=C(CNC(=S)N(Cc1ccccc1)Cc1ccccc1F)NCc1ccc(Cl)cc1	x	-0.2	x	-2.4	0.5	-26.8*
C/C=C/c1cnc2c(c1)C(=O)N([C@H](C)CO)C[C@H](C)[C@H](CN(C)S(=O)(=O)c1ccc(OC)cc1)O2	-1.0	x	0.2	-8.0	0.0	4.3
